Values after ≈ are worked out from the molar mass of the structure shown. Active and inactive are the calls of the source. The rule behind the calls is not given here.
Legend:
Staphylococcus aureus [1] = assay: Antibacterial activity against beta-lactamase producing benzylpenicillin-resistant Staphylococcus aureus Russell after 18 hrs by serial dilution method; type: functional
How it was run: (§1)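 MICs by serial dilution on nutrient agar. Inoculum 0.001 mL of undiluted overnight broth culture. Plates incubated 18 h at 37 °C before reading. The S. aureus Russell strain produces β-lactamase and resists benzylpenicillin.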

Escherichia coli [2] = assay: Antibacterial activity against Escherichia coli after 18 hrs by serial dilution method; type: functional
How it was run: (§2)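 MICs by serial dilution on nutrient agar. Inoculum 0.001 mL of undiluted overnight broth culture. Plates incubated at 37 °C for 18 h before reading.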

Salmonella typhi = assay: Antibacterial activity against Salmonella typhi after 18 hrs by serial dilution method; type: functional, Salmonella enterica subsp. enterica serovar Typhi; conditions: Salmonella enterica; how it was run: as §1
Shigella sonnei = assay: Antibacterial activity against Shigella sonnei after 18 hrs by serial dilution method; type: functional; how it was run: as §2
Klebsiella aerogenes = assay: Antibacterial activity against Klebsiella aerogenes after 18 hrs by serial dilution method; type: functional; how it was run: as §2
Proteus mirabilis [3] = assay: Antibacterial activity against Proteus mirabilis after 18 hrs by serial dilution method; type: functional; how it was run: as §2
[4] = Drug level in mouse blood at 50 mg/kg, po after 15 mins by microbiological assay
[5] = Drug level in mouse blood at 50 mg/kg, po after 30 mins by microbiological assay; type: ADME, organism-based; parameters: dose 50 mg/kg, route oral; conditions: read-out: Drug uptake
How it was run: (§3)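 Mice given a single 50 mg/kg dose by the route in the line. Groups of five killed at each time point and blood taken from the cut axilla, heparinized and stored at 4 °C. Blood assayed the same day by large-plate microbiological assay with Sarcina lutea NCTC 8340, overnight at 30 °C. Standards made in mouse blood, with pH 7.2 phosphate-buffered saline as diluent.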

[6] = Drug level in mouse blood at 50 mg/kg, po after 1 hr by microbiological assay; type: ADME, organism-based; parameters: dose 50 mg/kg, route oral; conditions: read-out: Drug uptake; how it was run: as §3
[7] = Drug level in mouse blood at 50 mg/kg, po after 2 hrs by microbiological assay; type: ADME, organism-based; parameters: dose 50 mg/kg, route oral; conditions: read-out: Drug uptake; how it was run: as §3
[8] = Drug level in mouse blood at 50 mg/kg, po after 4 hrs by microbiological assay; type: ADME, organism-based; parameters: dose 50 mg/kg, route oral; conditions: read-out: Drug uptake; how it was run: as §3
[9] = Drug level in mouse blood at 50 mg/kg, sc after 10 mins by microbiological assay; type: ADME, organism-based; parameters: dose 50 mg/kg, route subcutaneous; conditions: read-out: Drug uptake; how it was run: as §3
[10] = Drug level in mouse blood at 50 mg/kg, sc after 20 mins by microbiological assay; type: ADME, organism-based; parameters: dose 50 mg/kg, route subcutaneous; conditions: read-out: Drug uptake; how it was run: as §3
[11] = Drug level in mouse blood at 50 mg/kg, sc after 30 mins by microbiological assay; type: ADME, organism-based; parameters: dose 50 mg/kg, route subcutaneous; conditions: read-out: Drug uptake; how it was run: as §3
[12] = Drug level in mouse blood at 50 mg/kg, sc after 1 hr by microbiological assay; type: ADME, organism-based; parameters: dose 50 mg/kg, route subcutaneous; conditions: read-out: Drug uptake; how it was run: as §3
[13] = Drug level in mouse blood at 50 mg/kg, sc after 2 hrs by microbiological assay; type: ADME, organism-based; parameters: dose 50 mg/kg, route subcutaneous; conditions: read-out: Drug uptake; how it was run: as §3
[14] = Drug level in mouse blood at 50 mg/kg, sc after 4 hrs by microbiological assay; type: ADME, organism-based; parameters: dose 50 mg/kg, route subcutaneous; conditions: read-out: Drug uptake; how it was run: as §3
Staphylococcus aureus [15] = assay: Antibacterial activity against Staphylococcus aureus Smith infected in sc dosed mouse administered 1 hr post infection; type: functional
How it was run: (§4)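 Infected mice were treated subcutaneously or orally. Protection is expressed as CD50 in mg/kg, as the total dose given.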

Staphylococcus aureus [16] = assay: Antibacterial activity against Staphylococcus aureus Smith infected in sc dosed mouse administered 1 hr and 5 hrs post infection; type: functional; how it was run: as §4
Escherichia coli [17] = assay: Antibacterial activity against Escherichia coli 8 infected in sc dosed mouse administered 1 hr post infection; type: functional; how it was run: as §4
Escherichia coli [18] = assay: Antibacterial activity against Escherichia coli 8 infected in sc dosed mouse administered 1 hr and 5 hrs post infection; type: functional; how it was run: as §4
Proteus mirabilis [19] = assay: Antibacterial activity against Proteus mirabilis 13 infected in sc dosed mouse administered 1 hr post infection; type: functional; how it was run: as §4
Proteus mirabilis [20] = assay: Antibacterial activity against Proteus mirabilis 13 infected in sc dosed mouse administered 1 hr and 5 hrs post infection; type: functional; how it was run: as §4
Staphylococcus aureus [21] = assay: Antibacterial activity against Staphylococcus aureus Smith infected in po dosed mouse administered 1 hr post infection; type: functional; how it was run: as §4
Staphylococcus aureus [22] = assay: Antibacterial activity against Staphylococcus aureus Smith infected in po dosed mouse administered 1 hr and 5 hrs post infection; type: functional; how it was run: as §4
Escherichia coli [23] = assay: Antibacterial activity against Escherichia coli 8 infected in po dosed mouse administered 1 hr post infection; type: functional; how it was run: as §4
Escherichia coli [24] = assay: Antibacterial activity against Escherichia coli 8 infected in po dosed mouse administered 1 hr and 5 hrs post infection; type: functional; how it was run: as §4
Staphylococcus aureus [25] = assay: Antibacterial activity against Staphylococcus aureus Oxford after 18 hrs by serial dilution method; type: functional; how it was run: as §2
[26] = Drug level in mouse blood at 50 mg/kg, po after 10 mins by microbiological assay; type: ADME, organism-based; parameters: dose 50 mg/kg, route oral; conditions: read-out: Drug uptake; how it was run: as §3
[27] = Drug level in mouse blood at 50 mg/kg, po after 20 mins by microbiological assay; type: ADME, organism-based; parameters: dose 50 mg/kg, route oral; conditions: read-out: Drug uptake; how it was run: as §3
[28] = Drug level in mouse blood at 50 mg/kg, iv after 10 mins by microbiological assay; type: ADME, organism-based; parameters: dose 50 mg/kg, route intravenous; conditions: read-out: Drug uptake; how it was run: as §3
[29] = Drug level in mouse blood at 50 mg/kg, iv after 20 mins by microbiological assay; type: ADME, organism-based; parameters: dose 50 mg/kg, route intravenous; conditions: read-out: Drug uptake; how it was run: as §3
[30] = Drug level in mouse blood at 50 mg/kg, iv after 30 mins by microbiological assay; type: ADME, organism-based; parameters: dose 50 mg/kg, route intravenous; conditions: read-out: Drug uptake; how it was run: as §3
[31] = Drug level in mouse blood at 50 mg/kg, iv after 1 hr by microbiological assay; type: ADME, organism-based; parameters: dose 50 mg/kg, route intravenous; conditions: read-out: Drug uptake; how it was run: as §3
[32] = Drug level in mouse blood at 50 mg/kg, iv after 2 hrs by microbiological assay; type: ADME, organism-based; parameters: dose 50 mg/kg, route intravenous; conditions: read-out: Drug uptake; how it was run: as §3
[33] = Drug level in mouse blood at 50 mg/kg, iv after 4 hrs by microbiological assay; type: ADME, organism-based; parameters: dose 50 mg/kg, route intravenous; conditions: read-out: Drug uptake; how it was run: as §3
[34] = Drug metabolism in mouse assessed as metabolite level in urine by Sarcina lutea antibacterial assay; type: ADME
How it was run: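 Urine from dosed mice run on paper strip chromatography in butanol-ethanol-water (4:1:5). Active zones located on agar plates seeded with Sarcina lutea.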

Pseudomonas aeruginosa = assay: Antibacterial activity against cephalosporin-resistant Pseudomonas aeruginosa after 18 hrs by serial dilution method; type: functional, organism-based; how it was run: as §1
Morganella morganii = assay: Antibacterial activity against cephalosporin-resistant Proteus morganii after 18 hrs by serial dilution method; type: functional, organism-based; how it was run: as §1
Enterobacter cloacae = assay: Antibacterial activity against cephalosporin-resistant Enterobacter cloacae after 18 hrs by serial dilution method; type: functional, organism-based; how it was run: as §1

Structure (SMILES) | MIC (Klebsiella aerogenes) | concentration at 0.5 h [5] | concentration at 1 h [6] | concentration at 2 h [7] | concentration at 4 h [8] | concentration at 10 min [9] | concentration at 20 min [10] | concentration at 0.5 h [11] | concentration at 1 h [12] | concentration at 2 h [13] | concentration at 4 h [14] | CD50 (Staphylococcus aureus [15]) | CD50 (Staphylococcus aureus [16]) | CD50 (Escherichia coli [17]) | CD50 (Escherichia coli [18]) | CD50 (Proteus mirabilis [19]) | CD50 (Proteus mirabilis [20]) | CD50 (Staphylococcus aureus [21]) | CD50 (Staphylococcus aureus [22]) | CD50 (Escherichia coli [23]) | also measured
CC1=C(C(=O)O)N2C(=O)[C@@H](NC(=O)[C@H](N)c3ccccc3)[C@H]2SC1 [CEPHALEXIN ANHYDROUS] | 5 µg/mL (≈ 14.4 µM) | 21700 ng/mL | 8300 ng/mL | 2500 ng/mL | 560 ng/mL | 27000 ng/mL | 20500 ng/mL | 13300 ng/mL | 3000 ng/mL | 420 ng/mL | < 150 ng/mL | 0.46 mg/kg | 1 mg/kg | 7.4 mg/kg | 17 mg/kg | 64 mg/kg | 84 mg/kg | 0.25 mg/kg | 0.38 mg/kg | 8.5 mg/kg | MIC (Staphylococcus aureus [1]): 5 µg/mL (≈ 14.4 µM); MIC (Escherichia coli [2]): 12.5 µg/mL (≈ 36 µM); MIC (Salmonella typhi): 5 µg/mL (≈ 14.4 µM); MIC (Shigella sonnei): 5 µg/mL (≈ 14.4 µM); MIC (Proteus mirabilis [3]): 12.5 µg/mL (≈ 36 µM); concentration at 0.25 h [4]: 23900 ng/mL; CD50 (Escherichia coli [24]): 17 mg/kg; MIC (Staphylococcus aureus [25]): 1.25 µg/mL (≈ 3.6 µM)
N[C@@H](C(=O)N[C@@H]1C(=O)N2C(C(=O)O)=C(Cc3ccc(C(=O)O)cc3)CS[C@H]12)c1ccccc1 | 2.5 µg/mL (≈ 5.35 µM) | 1600 ng/mL | 2400 ng/mL | 2300 ng/mL | 1900 ng/mL | 75200 ng/mL | 87400 ng/mL | 68800 ng/mL | 48000 ng/mL | 22000 ng/mL | 9300 ng/mL | 1.25 mg/kg | 1.8 mg/kg | 130 mg/kg | 60 mg/kg | 14 mg/kg | 19 mg/kg | 17 mg/kg | 28 mg/kg | >1000 mg/kg | concentration at 10 min [26]: < 1000 ng/mL; concentration at 20 min [27]: < 1000 ng/mL; concentration at 10 min [28]: 70300 ng/mL; concentration at 20 min [29]: 48200 ng/mL; concentration at 0.5 h [30]: 39200 ng/mL; concentration at 1 h [31]: 25400 ng/mL; concentration at 2 h [32]: 4500 ng/mL; concentration at 4 h [33]: 2400 ng/mL; CD50 (Escherichia coli [24]): 2000 mg/kg; Drug metabolism [34]: metabolite_detected; Activity (Pseudomonas aeruginosa): inactive; Activity (Morganella morganii): inactive; Activity (Enterobacter cloacae): inactive

Reference: ChEMBL document CHEMBL3244187, “Structure--activity relationships in cephalosporins prepared from penicillins. 2. Analogues of cephalexin substituted in the 3-methyl group” (J Med Chem, 1977)
